Bioassay records (PubChem)
This excerpt belongs to a sample that is enriched for hits.
A1 inh = inhibitors of the anti-apoptotic protein A1, read as caspase activation; MEF A1-2A-BIM cells, Caspase-Glo 3/7 luminescence, 3 h; percent of clofoctol response, vehicle zero; caspase activation, % (concentration not given with the values); 330,000 compounds, 0.066% hits;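 active = over half of replicate activation scores above 10%, or exactly half above 10 with the replicate mean above 10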
XBP1 UPR activ = adaptive UPR (XBP1) activation; CHO-XBP1 luciferase reporter, IRE1-XBP1 UPR activation, luminescence; percent of tunicamycin response, DMSO as zero; 330,000 compounds, 0.33% hits; AID 463104; activation, % at 20 µM;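 active = versus positive control, 20 µM dose yields 30% or more activation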;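 also: 100% = tunicamycin at 10 µg/mL and 0% = DMSO only wells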
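incubation = overnight seeding at 37 °C, 6 h compound treatment at 37 °C | assay system = CHO-XBP1 cells stably carrying IRE1-XBP1-driven luciferase reporter | input = 1000 cells per well | detection = luciferase luminescence | dosing = single point, 20 µM final compound, 1% DMSO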
CHOP UPR activ = activators of apoptotic arm of unfolded protein response (CHOP). CHO-CHOP luciferase reporter, UPR activation, luminescence; percent of tunicamycin response over DMSO baseline. activation, % at 10 µM. 330,000 compounds, 0.34% hits. AID 449763;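 active = at 10 µM dose, activation of 40% or more, normalized to positive control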;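 also: 100% = tunicamycin at 10 µg/mL and 0% = DMSO alone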
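Test system: CHO-CHOP cells, stable luciferase reporter of PERK-eIF2a-CHOP signalling | Quantity: 500 CHO-CHOP cells per well | Buffer or medium: F12 plus 10% serum | Compound dosing: 10 µM single point, 0.5% DMSO | Schedule: 6 h compound treatment, 37 °C | Signal: Luciferase luminescence | Control set: Tunicamycin high control, DMSO low control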
CHOP inhibitor = blocks CHOP induction under ER stress | CHO-K1 CHOP-promoter luciferase, tunicamycin-induced, 15-18 h | inhibition, % at 10 µM | 220,000 compounds, 3.8% hits | AID 2732;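 active = compounds that reduced the stress-induced luciferase reporter signal by more than about 70% of percent inhibition, limit read from the data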;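 also: 0% = tunicamycin plus vehicle and 100% = wells without tunicamycin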
An asterisk follows results filed as active.

How did CCOc1ccccc1Nc1nc(-c2sc(NC(=O)c3ccc([N+](=O)[O-])cc3)nc2C)cs1 do in these assays?
A1 inh: -2.2; XBP1 UPR activ: 3.4; CHOP UPR activ: -1.1; CHOP inhibitor: 81.7*

How did C=CCN(CC(=O)Nc1cccnc1)S(=O)(=O)c1ccc(Cl)cc1 do in these assays?
A1 inh: -0.1; XBP1 UPR activ: -3.5; CHOP UPR activ: 2.5

Results for CCOc1ccc(CN(C)C(=O)CNC(=O)c2ccc3ccccc3c2)cc1OC ?
A1 inh: -0.2; XBP1 UPR activ: 1.0; CHOP UPR activ: 0.2

How did CC(C)CC1Nc2ncnc(N3CCN(c4ccccc4)CC3)c2N(Cc2ccc(Cl)cc2)C1=O (stereo not drawn) do in these assays?
A1 inh: 0.7; XBP1 UPR activ: 2.8; CHOP UPR activ: 2.4

What do the screens show for `O=C(CN1CCN(S(=O)(=O)c2ccccc2)CC1)Nc1cccc(C(F)(F)F)c1`?
A1 inh: -0.9; XBP1 UPR activ: -2.2; CHOP UPR activ: -1.3; CHOP inhibitor: 79.5*

How did CN1CCN(C(=O)/C(=C\c2ccccc2)c2ccccc2)CC1 do in these assays?
A1 inh: 0.4; XBP1 UPR activ: -0.2; CHOP UPR activ: -1.9; CHOP inhibitor: -2.0

What do the screens show for `C[C@@H]1CN([C@@H](C)CO)C(=O)c2cc(NS(=O)(=O)c3cccs3)ccc2O[C@H]1CN(C)Cc1ccc(C(F)(F)F)cc1`?
A1 inh: 0.1; XBP1 UPR activ: 1.9; CHOP UPR activ: 0.7

How did C=CCN(c1nc(C)c(Br)c(OC)n1)S(=O)(=O)c1ccc(C)cc1 do in these assays?
A1 inh: -0.6; XBP1 UPR activ: -0.4; CHOP UPR activ: -2.0

Results for CCCCc1nc2sc3c(SCC(=O)NCc4ccco4)ncnc3c2c2c1CCC2 ?
A1 inh: 0.7; XBP1 UPR activ: 11.0; CHOP UPR activ: 0.2; CHOP inhibitor: 86.1*

How did O=C(Nc1ccccc1)C(Cl)C(=O)c1ccccc1 (stereo not drawn) do in these assays?
A1 inh: -0.8; XBP1 UPR activ: -0.6; CHOP UPR activ: 8.0

How did CCOC(=O)C1=C(N)Oc2ccc3ccccc3c2C1c1ccc(O)cc1 (stereo not drawn) do in these assays?
A1 inh: 1.1; XBP1 UPR activ: -2.3; CHOP UPR activ: -2.1

What do the screens show for `CC(C)Cc1ccc(S(=O)(=O)N2CCN(c3ccccn3)CC2)cc1`?
A1 inh: 0.5; XBP1 UPR activ: -7.6; CHOP UPR activ: 0.7

Results for N=c1c2c(-c3ccccc3)c(-c3ccccc3)n(Cc3ccco3)c2ncn1Cc1ccccc1 ?
A1 inh: -0.9; XBP1 UPR activ: 27.9; CHOP UPR activ: 35.4; CHOP inhibitor: 84.8*

Results for O=C(O)c1ccc(N=Cc2c(O)ccc3ccccc23)cc1 ?
A1 inh: -0.3; XBP1 UPR activ: -6.0; CHOP UPR activ: 2.5

What do the screens show for `CC(C)(C)OC(=O)CNC(=O)c1[nH]cnc1C(=O)N[C@@H](Cc1ccccc1)C(=O)OC(C)(C)C`?
A1 inh: 1.9; XBP1 UPR activ: 2.1; CHOP UPR activ: 0.1; CHOP inhibitor: 90.0*

How did O=C(NNC(=O)c1cc(-c2ccncc2)nc2ccccc12)c1ccccc1O do in these assays?
A1 inh: 0.0; XBP1 UPR activ: 1.9; CHOP UPR activ: 0.4

What do the screens show for `NC(=S)n1[nH]c(-c2ccc([N+](=O)[O-])cc2)c(N=Nc2cccc(Cl)c2)c1=O`?
XBP1 UPR activ: -4.2; CHOP UPR activ: 0.2; CHOP inhibitor: 83.0*

Results for Cc1cccc(Nc2nc(-c3c(C)nc4ccccn34)cs2)c1 ?
A1 inh: -0.9; XBP1 UPR activ: 5.6; CHOP UPR activ: 9.5; CHOP inhibitor: 77.1*

What do the screens show for `Cc1ccc(-n2ncc3c(NCc4ccccc4)ncnc32)cc1`?
A1 inh: -0.4; XBP1 UPR activ: 17.4; CHOP UPR activ: 5.1; CHOP inhibitor: 79.9*

What do the screens show for `C=CCSc1nc(Oc2ccccc2)c2sccc2n1`?
A1 inh: -0.2; XBP1 UPR activ: 1.3; CHOP UPR activ: -1.1; CHOP inhibitor: 72.4*

What do the screens show for `CCOC(=O)c1ccc(N2C(=O)C(CC(N)=O)N(NC(=O)c3cccc(F)c3)C2=S)cc1` (stereo not drawn)?
A1 inh: 0.6; XBP1 UPR activ: -2.3; CHOP UPR activ: -0.1

How did Cc1ccc(N(C(=O)Cc2c[nH]c3ccccc23)C(C(=O)NC2CCCCC2)c2ccco2)cc1 (stereo not drawn) do in these assays?
A1 inh: 1.0; XBP1 UPR activ: 5.7; CHOP UPR activ: 2.3; CHOP inhibitor: 87.9*

Results for CC(C)CN(C(=O)c1cc(=O)[nH]c2ccccc12)c1c(N)n(Cc2ccccc2)c(=O)[nH]c1=O ?
A1 inh: -0.3; XBP1 UPR activ: -3.6; CHOP UPR activ: 0.5

What do the screens show for `O=[N+]([O-])c1ccc(/C=N/Nc2nc(-c3ccccc3)c3cc(Br)ccc3n2)o1`?
A1 inh: 0.0; XBP1 UPR activ: -1.0; CHOP UPR activ: 4.3; CHOP inhibitor: 82.4*

How did COc1ccc(CN(C(=O)CN2C(=O)COc3ccccc32)C2CCCC2)c(OC)c1 do in these assays?
A1 inh: -1.3; XBP1 UPR activ: -0.3; CHOP UPR activ: -0.3; CHOP inhibitor: 14.0

What do the screens show for `CC(C)C[C@H](NC(=O)c1[nH]cnc1C(=O)Nc1ccc(CNC(=O)OC(C)(C)C)cc1)C(=O)OC(C)(C)C`?
A1 inh: 2.1; XBP1 UPR activ: 11.5; CHOP UPR activ: 4.6; CHOP inhibitor: 84.5*

Results for CCOC(=O)c1ccccc1NC(=O)c1cccs1 ?
A1 inh: -0.1; XBP1 UPR activ: 2.2; CHOP UPR activ: -0.9; CHOP inhibitor: 91.5*

How did Oc1ccc(/C=N/Nc2ccnc3cc(Cl)ccc23)c(O)c1 do in these assays?
A1 inh: -0.2; XBP1 UPR activ: 1.6; CHOP UPR activ: 10.0; CHOP inhibitor: 90.2*

How did COc1ccc(NC(=O)Cc2c(Sc3ccccc3)c3ccccc3n2C)cc1 do in these assays?
A1 inh: 0.6; XBP1 UPR activ: -1.9; CHOP UPR activ: 0.1; CHOP inhibitor: 23.2

What do the screens show for `Cc1cccc2sc(NC(=O)C3CCCN(S(=O)(=O)c4cccc5nonc45)C3)nc12` (stereo not drawn)?
A1 inh: 2.4; XBP1 UPR activ: -3.9; CHOP UPR activ: -0.3; CHOP inhibitor: 80.6*

What do the screens show for `COc1cccc(CN(Cc2ccco2)C(c2ccc(F)cc2)c2nnnn2C(C)(C)C)c1` (stereo not drawn)?
A1 inh: -0.3; XBP1 UPR activ: -2.2; CHOP UPR activ: -0.7; CHOP inhibitor: 47.8

Results for C=CCn1c(C)cc(C(=O)COC(=O)/C=C/c2cccc(OC)c2)c1C ?
A1 inh: -2.6; XBP1 UPR activ: -6.1; CHOP UPR activ: -1.7; CHOP inhibitor: 4.1

Results for Cc1noc(C)c1C(=O)Nc1sc2c(c1C(N)=O)CCCCC2 ?
A1 inh: 0.4; XBP1 UPR activ: -0.3; CHOP UPR activ: 3.7; CHOP inhibitor: 91.3*

Results for CCC(Sc1nc(C)cc(=O)[nH]1)C(=O)Nc1sc2c(c1C#N)CCCC2 (stereo not drawn) ?
A1 inh: 1.1; XBP1 UPR activ: 0.3; CHOP UPR activ: 0.5; CHOP inhibitor: 19.5

What do the screens show for `CSc1ccc(-c2nc(CN3CCCCC3c3cccnc3)c(C)o2)cc1` (stereo not drawn)?
A1 inh: 0.1; XBP1 UPR activ: 0.3; CHOP UPR activ: -1.5; CHOP inhibitor: 39.5
